Assay results: ChEMBL document CHEMBL4480411, “Discovery of Second Generation RORγ Inhibitors Composed of an Azole Scaffold” (J Med Chem, 2019)
Activity calls are given as the source filed them. The rule behind the calls is not given here.

What was measured:
[1] = Stability in human liver microsomes assessed as compound remaining after 60 mins; assay type: ADME, Microsome; settings: read-out: Stability
Method in brief: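 Human liver microsomes incubated with compound for 60 minutes; value reported as % of compound remaining.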

Mus musculus [2] = test: Anti-inflammatory activity in orally dosed C57BL/6 mouse model of MOG (35 to 55 residues)/pertussis toxin/anti-CD3 antibody-induced experimental allergic encephalomyelitis assessed as inhibition of IL17 production measured 8 hrs after post dose by ELISA; assay type: functional
Method in brief: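 Female C57BL/6 mice immunized subcutaneously at two back sites (75 μg MOG35–55 per site; peptide at 3 mg/mL in D-PBS emulsified 1:1 with complete Freund's adjuvant), plus intraperitoneal pertussis toxin 0.2 μg on days 1 and 3. Day 5: anti-CD3 1 μg i.v. Oral dosing 3 h or 8 h before anti-CD3, 5 mice/group. Blood taken 2 h post-anti-CD3; plasma IL-17A measured by ELISA.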

Mus musculus [3] = test: Anti-inflammatory activity in C57BL/6 mouse model of IL23-induced dermatitis assessed as inhibition of ear swelling at 3 to 30 mg/kg, po administered once daily from day 1 to 11 and measured on days 1, 5, 8, 10, 12 post dose; assay type: functional, organism-based
Method in brief: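 IL-23 dermatitis: 250 ng recombinant mouse IL-23 in 20 μL PBS with 0.1% BSA injected intradermally into left ear of anesthetized mice on days 1, 3, 5, 8 and 10. Oral dosing at 3 and 30 mg/kg (vehicle 0.5% MC, 10 mL/kg) daily days 1–11. Left ear thickness measured by digital gauge on days 1, 5, 8, 10, 12; change from day 1 baseline.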

Retinoid X receptor = target: T1, Retinoid X receptor (Homo sapiens, UniProt P28702+P48443+P19793); test: Inhibition of GAL4-fused human RXR transcriptional activity expressed in CHOK1 cells after 2 days by luciferase reporter gene assay; assay type: cell-based
T1 sequence (P28702 whole entry): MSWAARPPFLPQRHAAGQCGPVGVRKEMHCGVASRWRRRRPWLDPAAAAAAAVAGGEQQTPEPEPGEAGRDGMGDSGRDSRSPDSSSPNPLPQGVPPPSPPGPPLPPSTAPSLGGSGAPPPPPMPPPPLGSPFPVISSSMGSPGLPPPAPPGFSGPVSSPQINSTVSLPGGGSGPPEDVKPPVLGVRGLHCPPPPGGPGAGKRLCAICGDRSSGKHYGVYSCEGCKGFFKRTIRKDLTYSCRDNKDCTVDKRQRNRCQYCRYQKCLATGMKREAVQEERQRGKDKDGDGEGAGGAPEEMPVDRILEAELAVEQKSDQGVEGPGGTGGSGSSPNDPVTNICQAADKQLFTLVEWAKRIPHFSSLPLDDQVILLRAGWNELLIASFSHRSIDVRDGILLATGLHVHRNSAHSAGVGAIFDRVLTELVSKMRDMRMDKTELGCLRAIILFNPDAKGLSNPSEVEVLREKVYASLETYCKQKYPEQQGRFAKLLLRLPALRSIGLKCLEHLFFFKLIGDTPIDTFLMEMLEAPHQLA
T1 sequence (P48443 whole entry): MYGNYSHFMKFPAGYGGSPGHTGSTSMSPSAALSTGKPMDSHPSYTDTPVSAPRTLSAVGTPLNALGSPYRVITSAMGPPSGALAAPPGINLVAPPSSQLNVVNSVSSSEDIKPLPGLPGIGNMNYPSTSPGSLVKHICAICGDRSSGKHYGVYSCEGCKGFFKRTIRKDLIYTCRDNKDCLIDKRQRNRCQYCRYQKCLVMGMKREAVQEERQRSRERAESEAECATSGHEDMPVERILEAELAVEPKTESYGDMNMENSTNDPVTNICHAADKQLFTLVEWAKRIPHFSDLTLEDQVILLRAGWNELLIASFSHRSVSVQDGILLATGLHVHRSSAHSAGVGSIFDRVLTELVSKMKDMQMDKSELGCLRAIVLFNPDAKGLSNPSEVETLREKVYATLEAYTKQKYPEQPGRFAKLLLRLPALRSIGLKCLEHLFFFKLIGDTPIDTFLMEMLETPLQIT
T1 sequence (P19793 whole entry): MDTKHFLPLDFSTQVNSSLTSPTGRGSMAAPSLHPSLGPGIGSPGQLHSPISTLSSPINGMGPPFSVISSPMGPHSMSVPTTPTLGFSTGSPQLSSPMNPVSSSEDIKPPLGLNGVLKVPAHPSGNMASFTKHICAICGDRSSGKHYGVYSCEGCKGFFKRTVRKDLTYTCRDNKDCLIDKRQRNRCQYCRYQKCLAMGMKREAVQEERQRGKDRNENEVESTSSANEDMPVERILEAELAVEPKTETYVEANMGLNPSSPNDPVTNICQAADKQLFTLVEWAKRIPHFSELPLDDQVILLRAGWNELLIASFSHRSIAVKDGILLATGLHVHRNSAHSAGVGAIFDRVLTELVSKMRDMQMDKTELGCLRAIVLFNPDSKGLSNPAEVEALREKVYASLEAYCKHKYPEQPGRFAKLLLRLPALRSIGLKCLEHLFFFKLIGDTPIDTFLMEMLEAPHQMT

Cytochrome P450 3A4 [4] = target: T2, Cytochrome P450 3A4 (Homo sapiens, UniProt P08684); test: Time-dependent inhibition of human CYP3A4 using midazolam as substrate; assay type: ADME
T2 sequence (P08684 whole entry): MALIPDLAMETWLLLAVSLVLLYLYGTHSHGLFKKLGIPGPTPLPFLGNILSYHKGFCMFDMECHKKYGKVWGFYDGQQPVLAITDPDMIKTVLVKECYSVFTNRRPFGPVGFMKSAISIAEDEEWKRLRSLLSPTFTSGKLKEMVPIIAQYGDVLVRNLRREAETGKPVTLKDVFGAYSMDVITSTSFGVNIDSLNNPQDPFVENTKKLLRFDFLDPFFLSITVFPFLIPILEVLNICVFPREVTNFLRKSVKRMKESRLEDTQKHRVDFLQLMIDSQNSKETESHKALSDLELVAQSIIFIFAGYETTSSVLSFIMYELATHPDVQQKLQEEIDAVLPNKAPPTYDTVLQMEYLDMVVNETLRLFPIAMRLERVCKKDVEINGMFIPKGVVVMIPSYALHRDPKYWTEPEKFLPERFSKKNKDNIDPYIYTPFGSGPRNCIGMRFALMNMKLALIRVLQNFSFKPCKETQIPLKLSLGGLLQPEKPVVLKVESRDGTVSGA

Cytochrome P450 3A4 [5] = target: T2, Cytochrome P450 3A4; test: Time-dependent inhibition of human CYP3A4 using testosterone as substrate; assay type: ADME
Cytochrome P450 2C9 = Cytochrome P450 2C9 (Homo sapiens, UniProt P11712); test: Time-dependent inhibition of human CYP2C9; assay type: ADME
Chain of Cytochrome P450 2C9 (P11712 whole entry): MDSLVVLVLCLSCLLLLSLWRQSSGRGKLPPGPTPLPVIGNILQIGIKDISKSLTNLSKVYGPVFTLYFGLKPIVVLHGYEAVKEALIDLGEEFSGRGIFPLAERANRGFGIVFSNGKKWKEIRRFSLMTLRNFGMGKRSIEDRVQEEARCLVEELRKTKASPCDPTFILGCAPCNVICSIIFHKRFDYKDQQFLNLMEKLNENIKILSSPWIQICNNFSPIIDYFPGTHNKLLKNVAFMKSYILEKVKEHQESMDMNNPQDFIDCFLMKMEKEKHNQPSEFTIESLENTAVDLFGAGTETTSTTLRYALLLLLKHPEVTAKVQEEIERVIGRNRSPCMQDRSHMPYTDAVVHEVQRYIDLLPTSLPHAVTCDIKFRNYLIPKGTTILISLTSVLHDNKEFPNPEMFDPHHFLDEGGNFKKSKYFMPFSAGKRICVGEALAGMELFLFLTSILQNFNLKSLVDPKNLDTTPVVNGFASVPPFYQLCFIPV

Cytochrome P450 1A2 = target: T3, Cytochrome P450 1A2 (Homo sapiens, UniProt P05177); test: Time-dependent inhibition of human CYP1A2; assay type: ADME
T3 sequence (P05177 whole entry): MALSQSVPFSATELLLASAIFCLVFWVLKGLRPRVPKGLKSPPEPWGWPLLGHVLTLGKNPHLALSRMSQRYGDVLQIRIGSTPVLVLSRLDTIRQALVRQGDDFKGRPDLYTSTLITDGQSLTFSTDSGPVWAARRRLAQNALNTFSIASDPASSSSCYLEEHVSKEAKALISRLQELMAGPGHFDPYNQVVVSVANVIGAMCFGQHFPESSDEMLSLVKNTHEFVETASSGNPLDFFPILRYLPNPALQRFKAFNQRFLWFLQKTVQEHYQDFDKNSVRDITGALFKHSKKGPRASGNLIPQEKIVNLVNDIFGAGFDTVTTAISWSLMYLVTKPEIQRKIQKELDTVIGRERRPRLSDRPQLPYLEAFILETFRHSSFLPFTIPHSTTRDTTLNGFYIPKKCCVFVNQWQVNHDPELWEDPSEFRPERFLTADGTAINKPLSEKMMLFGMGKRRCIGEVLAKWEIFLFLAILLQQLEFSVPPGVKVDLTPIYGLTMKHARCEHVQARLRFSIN

[6] = Total body clearance in CD(SD) rat at 1 mg/kg, iv; assay type: ADME, organism-based; settings: in vivo
[7] = AUC in CD(SD) rat at 3 mg/kg, po; assay type: ADME, organism-based; settings: in vivo

SMILES: CC(C)(C)Cc1cc(-c2onc([C@@H](CCC(=O)[O-])CC(=O)Nc3ccc(Cl)cc3Cl)c2C2CC2)no1.[Na+]
- remaining at 1 h [1]: 96%
- Activity (Mus musculus [2]): Dose-dependent effect
- ED50 (Mus musculus [2]; C57BL/6, po): 3 mg/kg
- Activity (Mus musculus [3]): Active
- EC50 (Retinoid X receptor): > 20 µM
- IC50 (Cytochrome P450 3A4 [4]): > 50 µM
- IC50 (Cytochrome P450 3A4 [5]): > 50 µM
- IC50 (Cytochrome P450 2C9): > 50 µM
- IC50 (Cytochrome P450 1A2): > 50 µM
- clearance [6]: 4.17 mL/min/kg
- AUC [7]: 15 µM·h
